An excerpt weighted towards active compounds, which were near 1% of everything screened.
procasp7 counter – activates human procaspase-7, counter-screen for procaspase-3 activators | P55210 | recombinant procaspase-7, Ac-DEVD-pNA absorbance 405 nm; D23A/D198A/D206A triple mutant, cannot self-cleave; scale: DMSO 0, 5 µM enzyme 100 | activation, % at 8.5 µM | 0.093% of 330,000 active | AID 463210;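 active = percent activation above the screen-wide mean plus 3 SD, cut at about 25% in these data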
Target sequence (P55210 whole entry D23A/D198A/D206A): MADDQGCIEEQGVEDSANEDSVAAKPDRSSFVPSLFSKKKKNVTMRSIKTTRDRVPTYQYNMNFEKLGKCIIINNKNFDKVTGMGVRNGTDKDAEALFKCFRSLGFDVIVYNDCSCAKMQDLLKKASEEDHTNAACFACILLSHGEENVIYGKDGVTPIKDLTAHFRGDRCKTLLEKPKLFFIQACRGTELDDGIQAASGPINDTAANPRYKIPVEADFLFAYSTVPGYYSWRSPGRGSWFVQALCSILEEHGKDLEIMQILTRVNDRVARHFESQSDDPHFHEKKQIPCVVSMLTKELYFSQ
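Material: Procaspase-7 triple mutant (PC-7 D3A) | Quantity: 2 µM procaspase-7 mutant as dispensed | Reagent: DEVD-pNA substrate | Times: 1 h preincubation, 2 h reaction | Technique: 405 nm absorbance of p-nitroaniline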
procasp3 activ – activates human procaspase-3 | P42574 | recombinant procaspase-3 D3A, Ac-DEVD-pNA absorbance 405 nm | activation, % at 8.5 µM | 0.11% of 330,000 active | AID 463141;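 active = activation above the mean of all tested compounds plus 3 SD, cut at about 21% in these data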;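 note: 0% = DMSO alone and 100% = DMSO wells spiked with extra 5 µM PC-3 D3A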
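Test system: Procaspase-3 D3A mutant, all three cleavage aspartates alanine | Dosing: Single dose, 8.5 µM nominal compound, 0.8% DMSO | Schedule: 1 h preincubation, 2 h reaction | Technique: 405 nm absorbance of p-nitroaniline, reads at 0 and 120 min | Repeats: One well per compound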
LYPLA2 counter – LYPLA2 (human) inhibition in PME1 counter-screen | O95372 | recombinant LYPLA2, FP-Rh probe fluorescence polarization | inhibition, % at 5.9 µM | 0.38% of 320,000 active | AID 2177;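 active = inhibition above the screen-wide mean plus 3 SD, limit set per campaign, cut at about 26% in these data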;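 note: 0% = LYPLA2 with DMSO and 100% = wells lacking LYPLA2 enzyme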
PREPL inh – inhibitors of human prolyl oligopeptidase-like enzyme PREPL. Q4J6C6. recombinant PREPL, fluorescence polarization activity-based probe. inhibition, % at 5.96 µM. 0.68% of 320,000 active; in the data active = inhibition above about 43%;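 note: 0% = enzyme with DMSO and 100% = wells lacking enzyme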
LYPLA1 counter – blocks human lysophospholipase 1, a PME1 counter-screen; O75608; recombinant LYPLA1, FP-Rh probe fluorescence polarization; inhibition, % at 5.9 µM; 0.16% of 320,000 active; AID 2174;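 active = inhibition above the mean of all tested compounds plus 3 SD, set per campaign, cut at about 14% in these data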;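 note: inhibitors block serine hydrolase probe labeling of LYPLA1 so polarization falls; 0% = enzyme with DMSO and 100% = wells lacking LYPLA1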
LYPLA1 conf – LYPLA1 (human) inhibition, confirmation counter-screen | AID 2233 | 69% of 480 active | shares compounds with LYPLA1 counter | inhibition, % at 5.9 µM | recombinant LYPLA1, FP-Rh probe fluorescence polarization;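 active = mean inhibition across replicates above the hit cutoff set in the primary screen, cut at about 15% in these data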;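 note: loss of FP-Rh probe labeling of LYPLA1 seen as lower polarization; 0% = LYPLA1 with DMSO and 100% = wells lacking LYPLA1 enzyme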
LYPLA2 conf – LYPLA2 (human) inhibition, confirmation counter-screen; shares compounds with LYPLA2 counter; recombinant LYPLA2, FP-Rh probe fluorescence polarization; inhibition, % at 5.9 µM; 72% of 1,100 active;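 active = mean inhibition across replicates above the hit cutoff set in the primary screen, cut at about 26% in these data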;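 note: blocked labeling of the enzyme by serine hydrolase FP-Rh probe lowers polarization; 0% = enzyme with DMSO and 100% = wells lacking LYPLA2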
LYPLA2 gel ABPP – LYPLA2 (human) inhibition, late stage results; shares compounds with LYPLA2 counter; rhLYPLA2 in mouse brain proteome, gel ABPP FP-Rh; inhibition, % at 20 µM; 30% of 150 active;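 active = inhibition of LYPLA2 enzyme probe labeling above about 50%, limit read from the data; inactive = inhibition below that limit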;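 note: loss of FP-Rh probe labeling of the LYPLA2 gel band measured as band density; 0% = DMSO only control band and 100% = blank gel background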
The depositor's hits bear a star; . = not tested or not shown.

SMILES	procasp7 counter	procasp3 activ	LYPLA2 counter	PREPL inh	LYPLA1 counter	LYPLA1 conf	LYPLA2 conf	others
COc1ccc(/C=C/C(=O)Nc2cccc(S(=O)(=O)NC3=NCCCCC3)c2)c(OC)c1	1	6	-15	15	-13	.	.
CC1(C)Cc2c(sc3nnn(CC(=O)Nc4ccccc4)c(=O)c23)CO1	11	-1	28*	2	-1	.	36*
COc1cccc(NC(=O)CN2C(=O)CSc3ccc(S(=O)(=O)N4CCOCC4)cc32)c1	9	2	49*	7	0	.	45*
Cc1ncc([N+](=O)[O-])n1CC(=O)Nc1ccc(F)cc1	1	6	33*	3	-3	.	38*
O=C1CCN(Cc2cccnc2)CCN1[C@H](CO)Cc1ccccc1	-7	-1	1	-2	4	.	.
Cc1cc2nc3ccc(N(C)C)cc3nc2cc1N	-32	-9	33*	23	32*	19*	24
CC(=O)Nc1ccc(N(CC(=O)NCC2CCCO2)C(=O)CCC(=O)Nc2cc(C)on2)cc1 (stereo not given)	-1	6	2	5	-1	.	.
Cc1ccc(C(=O)Cn2nnc(-c3cccs3)n2)cc1	4	8	20	-11	4	.	.
O=C(c1cc2c(s1)CCCCC2)N1CCN(c2ncccn2)CC1	-8	-1	3	13	1	.	.
COc1cc(COc2ccc3c(C)c(Cc4ccccc4)c(=O)oc3c2)cc(OC)c1OC	7	5	50*	-9	17*	36*	57*
O=C(CSc1c(F)c(F)cc(F)c1F)Nc1ccc(C2SCCS2)cc1	0	1	132*	-2	105*	0	0
CCOCCCN1CC(C(=O)NCCc2ccccc2)CC1=O (stereo not given)	10	2	0	11	2	.	.
CCOc1ccc(NC(=O)CCn2c(=S)oc3ccccc32)cc1	4	-2	-2	19	-2	.	.
Cc1nc2ccccc2nc1OCC(=O)Nc1ccc2ccccc2c1	2	-1	33*	-11	0	.	12
CCOC(=O)N1CCN(C(=O)C2CCN(C(=O)c3cc(OC)cc(OC)c3)CC2)CC1	11	17	-2	-2	-1	.	.
Cc1c(Cc2ccccc2)c(=O)oc2cc(OCc3ccc(C(=O)O)cc3)ccc12	0	3	28*	-4	13	.	52*	LYPLA2 gel ABPP=24
Cc1ccc(C)c(N2C(=O)c3ccc(C(=O)OCC(=O)c4c(N)n(C)c(=O)n(C)c4=O)cc3C2=O)c1	9	5	26*	4	-1	.	44*
COc1cccc(C(=O)NC(C)CCc2ccccc2)c1 (stereo not given)	-6	4	-1	2	-2	.	.
O=C(NCC1CCN(S(=O)(=O)c2ccccc2)CC1)Nc1ccccc1	1	5	2	8	-1	.	.
CCOc1ccc(C(=O)OCC(=O)NCCNC(=O)COC(=O)c2ccc(OCC)cc2)cc1	-1	4	3	9	2	.	.
Cn1c(=O)[nH]c(=O)c2c1nc(NCCN)n2CCOc1ccccc1	1	2	1	29	-2	.	.
COc1ccc2ccccc2c1C(O)c1nccn1C (stereo not given)	4	6	30*	32	24*	15*	9
Cc1ccccc1CSc1nc2ccccc2c(=O)n1C	-6	-2	-2	7	-4	.	.
O=C(c1ccc2n[nH]nc2c1)N1CCN(c2ccc(C(F)(F)F)cn2)CC1	-7	-3	62*	8	67*	58*	70*

From PubChem
